Compound activity (PubChem)
Only some compounds are listed: those with a hit (about 4% of all), similar ones and a draw of the others.
DAGLB inhibitor – diacylglycerol lipase beta (human) inhibition | HEK293T DAGLB membrane lysate, EnzChek fluorogenic substrate | Q8NCG7 | actives 0.059% (n = 340,000) | inhibition, % at 5.17 µM; in the data active = inhibition above about 34%;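 note: 0% = enzyme with vehicle and 100% = wells lacking enzyme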
MPTP inh – inhibitors of mitochondrial permeability transition pore; inhibition, % at 10 µM; isolated mouse mitochondria, Ca2+ swelling absorbance, 30 min; actives 1.4% (n = 360,000); AID 602449;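 active = inhibition of 50% or more, scaled per plate between neutral and stimulator controls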;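 note: 0% = DMSO wells given calcium and 100% = 1 mM EGTA wells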
TAAR1 antagonist – human TAAR1 antagonism; Q96RJ0; CHO RD-HGA16 TAAR1, Fluo-8 calcium fluorescence, antagonist; inhibition, % at 3 µM; actives 1.5% (n = 360,000); AID 624466;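 active = inhibition above a per-plate cutoff, the mean inhibition of test compounds on that plate plus 3 SD, cut at about 49% in these data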;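 note: 0% = DMSO plus EC80 beta-PEA response and 100% = DMSO alone without agonist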
Target sequence (Q96RJ0 whole entry, looked up): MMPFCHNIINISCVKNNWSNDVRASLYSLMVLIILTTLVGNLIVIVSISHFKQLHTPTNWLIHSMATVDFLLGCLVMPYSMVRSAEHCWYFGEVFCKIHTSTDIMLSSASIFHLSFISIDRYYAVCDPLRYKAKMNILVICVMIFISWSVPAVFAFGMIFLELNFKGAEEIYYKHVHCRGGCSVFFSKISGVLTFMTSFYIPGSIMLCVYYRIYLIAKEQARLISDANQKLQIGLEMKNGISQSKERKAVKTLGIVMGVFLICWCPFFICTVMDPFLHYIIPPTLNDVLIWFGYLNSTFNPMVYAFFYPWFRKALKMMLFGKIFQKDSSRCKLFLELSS
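Test system: RD-HGA16 CHO cells with stable hTAAR1 and Gα16 / Probe or stimulus: EC80 β-phenethylamine stimulus / Times: seeding 17-24 h prior, 75-min 37 °C, 30-min RT dye loading / Detection: Fluo-8 calcium-sensitive fluorescence / Read-out basis: % inhibition scaled between DMSO and EC80 PEA controls / Repeats: singlicate, one well per test compound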
TAAR1 ag – human TAAR1 agonism; Q96RJ0; actives 0.99% (n = 360,000); activation, % at 3 µM; AID 624467; CHO RD-HGA16 TAAR1, Fluo-8 calcium fluorescence; vehicle wells 0%, saturating PEA agonist 100%;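 active = activation above the mean activation of all test compounds in the run plus 3 SD, cut at about 38% in these data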
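Signal – calcium-sensitive Fluo-8 signal, excitation 470-495, emission 515-575 nm · System – RD-HGA16 (CHO) cells co-expressing Gα16 and hTAAR1 · Incubation – 17-24 h seeding, 75 min 37 °C dye, 30 min RT · Compound dosing – 3 µM single concentration · Repeats – no replicates (n 1)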
GPR7 antagonist – human neuropeptides B/W receptor 1 antagonism. GPR7-expressing cells, fluorescence antagonist assay. inhibition, % at 4.4 µM. actives 1.1% (n = 290,000); in the data active = inhibition above about 16%, passing the limit was not always enough;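 note: cells stimulated with the agonist NPW; 0% = agonist with vehicle and 100% = vehicle without agonist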
Target sequence (P48145 whole entry, looked up): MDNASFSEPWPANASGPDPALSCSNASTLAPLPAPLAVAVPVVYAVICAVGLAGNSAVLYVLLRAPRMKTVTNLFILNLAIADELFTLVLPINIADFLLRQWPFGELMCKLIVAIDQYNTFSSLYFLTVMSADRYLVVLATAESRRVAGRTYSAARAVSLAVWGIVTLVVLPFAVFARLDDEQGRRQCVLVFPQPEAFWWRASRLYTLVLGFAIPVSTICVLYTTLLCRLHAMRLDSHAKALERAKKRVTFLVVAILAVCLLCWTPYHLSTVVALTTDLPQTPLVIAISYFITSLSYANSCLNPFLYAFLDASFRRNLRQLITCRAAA
MPTP counter – Rhodamine 123 counter-screen of mitochondrial pore hits; shares compounds with MPTP inh; isolated mitochondria, membrane potential, Rhodamine 123 fluorescence; inhibition, % at 10 µM; actives 78% (n = 5,000); AID 624504; in the data active = inhibition above about 22%;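 note: 0% = DMSO vehicle and 100% = positive control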
MPTP abs DR – dose response confirmation of mitochondrial permeability transition pore inhibitors; IC50, µM; isolated mitochondria swelling, absorbance; shares compounds with MPTP inh; actives 58% (n = 780); in the data active = IC50 below about 20 µM
MPTP counter DR – active in counter-screen for permeability transition pore inhibitors. IC50, µM. actives 49% (n = 780). AID 651564. isolated mitochondria counterscreen, fluorescence read-out. shares compounds with MPTP inh; in the data active = IC50 below about 80 µM
* marks the source's active call; other numbers are inactive results; i = inactive; / = no result shown; + = active, no number; ! = not confirmed by another sample.

SMILES	DAGLB inhibitor	MPTP inh	TAAR1 antagonist	TAAR1 ag	GPR7 antagonist	MPTP counter	others
CN1CCN(CCCN2c3ccccc3Sc3ccc(C(F)(F)F)cc32)CC1	3	91*!	-3	24	18	-20	MPTP abs DR=4.2*;MPTP counter DR=>80
Cc1ccc2nc(-c3ccc(NC(=O)CSc4nccc(=O)[nH]4)cc3)sc2c1	9	20	1	2	-7	/
CCCOc1ccc(Br)cc1CSC(=N)N	-1	97*	50*	80*	54*	92*
CC(C)C[C@H]1CNC(=O)C(=O)N1C[C@@H]1CCCN1C[C@H](Cc1ccc(O)cc1)N1C[C@H](Cc2ccccc2)N(CC2CCCCC2)C(=O)C1=O	/	-1	8	0	/	/
Cn1c(N=Nc2ccc(N3CCOCC3)cc2)[n+](C)c2ccccc21	3	81*	-5	0	-21	25*
O=C(Nc1csc([N+](=O)[O-])c1)Nc1c(Cl)cccc1Cl	-3	67*	4	1	11	88*
Cc1ccc(S(=O)(=O)NNC(=S)NCCc2ccccc2)cc1	-3	3	-22	35	-14	/
COC(=O)c1sc(NC(=O)c2oc3ccccc3c2C)nc1C	-2	0	-16	1	-11	/
O=C(Nc1nc(-c2ccc(F)cc2)cs1)C1CCN(C(=O)c2ccc(F)cc2)CC1	0	64*	38	7	/	78*
CCNc1ccc(S(=O)(=O)NCCN(C)C)cc1[N+](=O)[O-]	-2	2	-34	0	-13	/
C[C@@H]1CN([C@@H](C)CO)C(=O)c2cc(Br)cnc2O[C@@H]1CN(C)Cc1ccccn1	/	/	3	4	/	/
CCCCCCSc1cccc(-c2nc3cc(C)ccn3c2NCc2ccccc2)c1	-5	46	-26	1	/	/
CC(NC(=S)Nc1ccc(OC(F)F)cc1OC(F)F)C(C)(C)C (stereo unspecified)	-1	86*	-15	5	-5	91*
N#Cc1ccc(C(=O)NCC2CCN(C(=O)C(=O)c3cccs3)CC2)cc1	/	/	-20	1	/	/
CCN=C1SC(C(=O)Nc2cccc(C(=O)O)c2)CC(=O)N1CC (stereo unspecified)	1	-1	-3	8	-2	/
C/C(=N\NC(=O)c1cccc(Cl)c1)C1C(=O)c2ccccc2C1=O	26	89*	4	2	-5	85*
S=C(NCCc1ccccn1)Nc1cc(Cl)cc(Cl)c1	1	60*	18	7	9	77*
CCOc1ccc(N(C)S(=O)(=O)c2ccc(C)c(C(=O)OCC(=O)c3c[nH]c4ccccc34)c2)cc1	-4	51*	14	3	-9	30*
NC(Cc1ccccc1)c1csc(Nc2nncc3ccccc23)n1 (stereo unspecified)	/	2	4	34	/	/
O=C(Nc1c(F)cc(F)cc1Br)c1cc(-c2ccccc2)on1	-7	1	-4	5	-6	/
CCOC(=O)N(C)c1c(CC)nc2c(OCc3cccc(Cl)c3)cccn12	/	0	-24	0	/	/
O=C(Nc1ccc(OCC(F)(F)C(F)F)c(C(F)(F)F)c1)c1ccc(Cl)cc1	-10	91*	31	5	-8	84*
CCc1nc(SCc2nc3ccccc3[nH]2)c2oc3ccccc3c2n1	-5	69*	41	12	-4	82*
Cc1cnc(C(=O)OCC(=O)N2c3ccccc3NC(=O)C2(C)C)cn1	0	0	-3	1	6	/
Nc1c(C(=O)OCC(=O)Nc2cccc([N+](=O)[O-])c2)[nH]c(=O)[nH]c1=O	1	-1	/	/	/	/
SMILES	DAGLB inhibitor	MPTP inh	TAAR1 antagonist	TAAR1 ag	GPR7 antagonist	MPTP counter	others
S=C(NCCc1ccccc1)Nc1ccc(Cl)cc1	-17	100*	24	7	-12	90*
COc1cc(C(=O)N(C)CC2CCN(CCc3cccc(C(F)(F)F)c3)CC2)ccc1C	0	81*	10	-1	-8	1	MPTP abs DR=7.6*;MPTP counter DR=25*
CCOC(=O)C1CCCN(Cc2c(C(=O)N3CCCCC3)nc3c(C)cccn23)C1 (stereo unspecified)	-1	-2	12	7	-3	/
CC(C)(C)c1ccc(C#C[C@@H]2C=C[C@@H](O)[C@@H](CO)O2)cc1	/	/	-27	13	/	/
Fc1cccc(NC(=S)NCc2ccccc2Cl)c1	-2	86*	-24	14	-22	97*
COc1ccc(C(=O)/C=C/Nc2ccc(S(=O)(=O)Nc3cccc(C(C)=O)c3)cc2)cc1	-2	97*	56*	3	4	84*
Cc1ccc(C)c(NC(=S)NC(NC(=O)/C=C/c2ccccc2)C(Cl)(Cl)Cl)c1 (stereo unspecified)	0	100*	6	3	-7	65*
Cc1ccc(NC(=O)c2cc(S(=O)(=O)NCCc3ccccc3)ccc2F)cc1Cl	-6	56*	5	4	-10	71*
C[C@@H]1COc2cccc(NCCCN3CCOCC3)c2S(=O)(=O)N1	/	/	-12	6	/	/
CCC(C)c1ccc(C(C)NC(=S)NCc2ccc(F)cc2)cc1 (stereo unspecified)	-7	60*	37	7	-10	94*
COc1ccc(Cl)cc1NC(=O)c1cccc([N+](=O)[O-])c1O	14	85*	-3	8	/	96*
COc1ccc(C(C)NC(=S)NCc2ccc(F)cc2)cc1OC (stereo unspecified)	1	1	-11	6	14	/
C=C1C[C@@H]2C[C@@H]2CN(S(=O)(=O)c2ccc(C)cc2)[C@@H]1COCc1ccccc1	/	1	46	-1	/	/
CCOCCCNC(=S)N1CCN(c2nc(-c3ccc(F)cc3)cs2)CC1	-6	22	48	3	12	/
C=CC[C@@H](CC(=O)N(CCO)Cc1ccccc1)C(=O)N[C@H](COC(=O)[C@@H](CC=C)Cc1ccc(F)cc1)C(C)(C)C	-12	1	19	7	/	/
COCC(C)N=C1NN=C(c2cc(C)n(Cc3ccccc3Cl)c2C)CS1 (stereo unspecified)	2	79*	-9	20	-5	83*
CC(=O)c1ccc(NC(=S)N2CCC(Cc3ccccc3)CC2)cc1	-3	61*	37	0	6	44*
Cc1noc(C)c1S(=O)(=O)NC(=O)C1(C)CCN1C(=O)C1(c2ccc(Cl)cc2)CC1 (stereo unspecified)	/	0	7	1	/	/
O=C(Nc1ccc(Cl)cc1)Nc1nnc(-c2ccncc2)s1	3	79*	-2	12	-10	24*
CCOc1ccccc1NC(=O)C(OC(=O)c1ccc(O)cc1)c1ccccc1 (stereo unspecified)	-4	89*	16	4	-2	86*
O=C(OCc1nc2scc(-c3ccccc3)c2c(=O)[nH]1)c1ccco1	4	-1	24	5	/	/
COc1ccc(CCNC(=O)c2cccc([N+](=O)[O-])c2)cc1OC	-2	2	-13	1	/	/
